According to ChEMBL document CHEMBL4340551, “Design, synthesis and preliminary bioactivity studies of indomethacin derivatives as Bcl-2/Mcl-1 dual inhibitors” (Bioorg Med Chem, 2019):

How the values were obtained:
K562 = experiment: Antiproliferative activity against human K562 cells assessed as reduction in cell growth incubated for 48 hrs by MTT assay; type: functional, cell-based; conditions: K562, 48 h
In short: (§1)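 PC-3, Jurkat and K562 cells grown in RPMI 1640 with 10% FBS at 37°C, 5% CO2. Cells seeded at 2000-4000 per well and left 8 h before compound addition at a range of concentrations. Exposure 48 h, then 0.5% MTT solution for 4 h. Formazan dissolved in DMSO and absorbance read at 570 nm. IC50 derived from concentrations and inhibitory ratios.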

Jurkat [1] = experiment: Induction of apoptosis in human Jurkat cells assessed as early apoptotic cells level at 40 uM incubated for 48 hrs by annexin-V/FITC and propidium iodide staining based flow cytometry (reference value: 7.02%); type: functional
Bcl-2-like protein 1 = Bcl-2-like protein 1 (Homo sapiens, UniProt Q07817); experiment: Inhibition of 5-FAM-tagged Bid-BH3 peptide binding to Bcl-XL (unknown origin) by fluorescence polarization assay
In short: (§2)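 Competitive fluorescence polarization in which compounds displace labelled Bid-BH3 peptide from the Bcl-2 family protein, read as a fall in mP. IC50 taken from mP versus concentration. Ki calculated from IC50, Kd, and the peptide and protein concentrations.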

Jurkat [2] = experiment: Induction of apoptosis in human Jurkat cells assessed as necrotic cells level at 20 uM incubated for 48 hrs by annexin-V/FITC and propidium iodide staining based flow cytometry (reference value: 6.29%); type: functional
Jurkat [3] = experiment: Induction of apoptosis in human Jurkat cells assessed as viable cells level at 40 uM incubated for 48 hrs by annexin-V/FITC and propidium iodide staining based flow cytometry (reference value: 86.5%); type: functional
Jurkat [4] = experiment: Antiproliferative activity against human Jurkat cells assessed as reduction in cell growth incubated for 48 hrs by MTT assay; type: functional, cell-based; in short: as §1
Jurkat [5] = experiment: Induction of apoptosis in human Jurkat cells assessed as late apoptotic cells level at 40 uM incubated for 48 hrs by annexin-V/FITC and propidium iodide staining based flow cytometry (reference value: 6.29%); type: functional
[6] = target: T1, Apoptosis regulator Bcl-2 (Homo sapiens, UniProt P10415); experiment: Potency index, ratio of Ki for UMI77 to Ki for test compound for inhibition of 5-FAM-tagged Bid-BH3 peptide binding to Bcl2 (unknown origin) by fluorescence polarization assay
PC-3 = experiment: Antiproliferative activity against human PC3 cells assessed as reduction in cell growth incubated for 48 hrs by MTT assay; type: functional, cell-based; conditions: PC-3, 48 h; in short: as §1
Jurkat [7] = experiment: Induction of apoptosis in human Jurkat cells assessed as late apoptotic cells level at 20 uM incubated for 48 hrs by annexin-V/FITC and propidium iodide staining based flow cytometry (reference value: 6.29%); type: functional
Jurkat [8] = experiment: Potency index, ratio of IC50 for WL276 to IC50 for test compound for antiproliferative activity against human Jurkat cells assessed as reduction in cell growth incubated for 48 hrs by MTT assay; type: functional
[9] = target: T1, Apoptosis regulator Bcl-2; experiment: Inhibition of 5-FAM-tagged Bid-BH3 peptide binding to Bcl2 (unknown origin) by fluorescence polarization assay; conditions: read-out: Ki
Jurkat [10] = experiment: Induction of apoptosis in human Jurkat cells incubated for 48 hrs by annexin-V/FITC and propidium iodide staining based flow cytometry; type: functional, cell-based
Jurkat [11] = experiment: Induction of apoptosis in human Jurkat cells assessed as early apoptotic cells level at 20 uM incubated for 48 hrs by annexin-V/FITC and propidium iodide staining based flow cytometry (reference value: 7.02%); type: functional
[12] = target: Induced myeloid leukemia cell differentiation protein Mcl-1 (Homo sapiens, UniProt Q07820); experiment: Inhibition of 5-FAM-tagged Bid-BH3 peptide binding to Mcl1 (unknown origin) by fluorescence polarization assay; in short: as §2
Jurkat [13] = experiment: Induction of apoptosis in human Jurkat cells assessed as necrotic cells level at 40 uM incubated for 48 hrs by annexin-V/FITC and propidium iodide staining based flow cytometry (reference value: 6.29%); type: functional
[14] = target: T1, Apoptosis regulator Bcl-2; experiment: Potency index, ratio of Ki for WL276 to Ki for test compound for inhibition of 5-FAM-tagged Bid-BH3 peptide binding to Bcl2 (unknown origin) by fluorescence polarization assay
Jurkat [15] = experiment: Induction of apoptosis in human Jurkat cells assessed as viable cells level at 20 uM incubated for 48 hrs by annexin-V/FITC and propidium iodide staining based flow cytometry (reference value: 86.5%); type: functional

T1 sequence (P10415 whole entry): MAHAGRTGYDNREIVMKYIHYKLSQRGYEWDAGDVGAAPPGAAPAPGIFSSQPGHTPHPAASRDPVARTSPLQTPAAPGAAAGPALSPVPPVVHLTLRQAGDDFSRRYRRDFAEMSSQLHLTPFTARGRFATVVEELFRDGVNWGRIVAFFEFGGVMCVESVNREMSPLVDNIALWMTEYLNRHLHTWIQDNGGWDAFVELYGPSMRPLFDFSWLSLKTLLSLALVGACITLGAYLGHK
Induced myeloid leukemia cell differentiation protein Mcl-1, sequence (Q07820 whole entry): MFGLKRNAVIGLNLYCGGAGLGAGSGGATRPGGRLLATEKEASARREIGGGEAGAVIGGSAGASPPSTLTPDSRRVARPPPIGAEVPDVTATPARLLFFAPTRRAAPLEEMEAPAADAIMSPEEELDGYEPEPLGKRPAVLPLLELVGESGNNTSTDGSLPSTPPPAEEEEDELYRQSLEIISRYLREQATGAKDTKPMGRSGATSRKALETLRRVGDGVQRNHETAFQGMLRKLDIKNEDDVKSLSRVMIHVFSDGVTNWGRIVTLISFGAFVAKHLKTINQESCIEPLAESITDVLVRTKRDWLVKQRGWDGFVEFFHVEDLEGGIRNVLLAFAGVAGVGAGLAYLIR
Bcl-2-like protein 1, sequence (Q07817 whole entry): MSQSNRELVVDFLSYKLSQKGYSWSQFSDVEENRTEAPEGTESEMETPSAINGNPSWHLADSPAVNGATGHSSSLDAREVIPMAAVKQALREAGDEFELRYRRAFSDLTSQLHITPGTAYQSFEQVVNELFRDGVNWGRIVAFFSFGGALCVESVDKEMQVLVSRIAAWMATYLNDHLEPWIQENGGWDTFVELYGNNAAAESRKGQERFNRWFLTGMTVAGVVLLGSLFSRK

IC50 (K562): 35.9 µM | Ki (Bcl-2-like protein 1): Not Active | IC50 (Jurkat [4]): 24.7 µM | Ratio Ki [6]: 5 to 6 | IC50 (PC-3): 25.8 µM | Ki [9]: 0.44 µM | Ki [12]: 0.44 µM | Ratio Ki [14]: 2 to 3
SMILES: COc1ccc2c(c1)c(CC(=O)N[C@@H](Cc1ccc(OCc3ccc(Br)cc3)cc1)C(=O)NS(=O)(=O)c1ccc(Cl)c([N+](=O)[O-])c1)c(C)n2C(=O)c1ccc(Cl)cc1
Activity (Jurkat [1]): 27.5% | Activity (Jurkat [2]): 0.51% | Activity (Jurkat [3]): 42.3% | Activity (Jurkat [5]): 29.3% | Activity (Jurkat [7]): 21.3% | Ratio IC50 (Jurkat [8]): 2 | Activity (Jurkat [10]): Dose-dependent effect | Activity (Jurkat [11]): 21.8% | Activity (Jurkat [13]): 0.81% | Activity (Jurkat [15]): 56.3%
